Data published in publication PMC8056934 (Journal of Applied Glycoscience, 2017).
Entries after “also recorded” stand apart in the source; their conditions may differ. One block for each molecule: values may come before it.

How the values were obtained:
[1] = 30 °C and pH 7.0; cited from earlier work
[2] = Stability of 3ketoLG in acid; type: physicochemical; details: 100 °C, 1 h
Summary of the method: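 Test ketosugar at 10 mM is dissolved in HCl (1, 10 or 100 mM) and held at 100 °C for 1 h. After cooling, samples are diluted 1:20 in water. Remaining ketosugar is quantified by HPLC (50 µL injection) on a KS-801 column with water eluent and charged-aerosol detection.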

[3] = Heat treatment of 3ketoLG and 3ketoMeβGlc in sodium phosphate buffer, HPLC; type: physicochemical; details: sodium phosphate buffer 50 mM, pH 8.0, 60 min at 60 °C
Summary of the method: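 Samples are analysed by HPLC on a Shodex SUGAR KS-801 column (8.0 × 300 mm). Water is the eluent at 1 mL/min and 60 °C, with corona charged-aerosol detection. Chromatograms taken before and after heat treatment are compared.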

[4] = Solubility in aqueous solution; type: physicochemical; details: aqueous solution / reaction mixture
[5] = Stability of 3ketoLG in buffer; type: physicochemical; details: for k: 10 mM 3ketoLG; for Ea: linear regression of the Arrhenius equation
Summary of the method: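 Ketosugar is incubated at 30–70 °C in 50 mM sodium phosphate or 50 mM sodium acetate (pH 4.0, 5.0) buffers. At each time point, aliquots are diluted 1:20 into 1 mM acetic acid and quantified by HPLC. k comes from a single-exponential fit of the time course, and t1/2 = ln2/k. Ea at each pH comes from linear Arrhenius regression.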

pyranose oxidase (P2O) = pyranose oxidase (P2O) (Trametes versicolor, UniProt P79076); test: Measurement of P2O activity; type: biochemical, Coriolus sp.; details: for Km: P2O, LG: linear S–V relationship between 4 and 40 mM
[6] = substrate 10 mM, 30 °C, MOPS-Na buffer 25 mM, pH 7.5

SMILES: O=C1CO[C@H](CO)[C@@H](O[C@@H]2O[C@H](CO)[C@@H](O)[C@H](O)[C@H]2O)[C@@H]1O [1,5-anhydro-4-O-β-D-glucopyranosyl-D-fructose]
half-life [1]: 17 h

Decrease of 3ketoLG ([2]; 1 mM HCl): No significant decrease | 3ketoLG remained ([2]; 100 mM HCl): > 90% | Change on heat treatment (HPLC) [3]: significantly decreased | k ([5]; pH 4.0, 70 °C, sodium acetate buffer 50 mM): 0.062 ± 0.002 h⁻¹ | k ([5]; pH 5.0, 70 °C, sodium acetate buffer 50 mM): 0.20 ± 0.01 h⁻¹ | k ([5]; pH 6.0, 40 °C, sodium phosphate buffer 50 mM): 0.028 ± 0.003 h⁻¹ | k ([5]; pH 6.0, 50 °C, sodium phosphate buffer 50 mM): 0.085 ± 0.005 h⁻¹ | k ([5]; pH 6.0, 60 °C, sodium phosphate buffer 50 mM): 0.32 ± 0.04 h⁻¹ | k ([5]; pH 6.0, 70 °C, sodium phosphate buffer 50 mM): 1.0 ± 0.1 h⁻¹ | Ea ([5]; pH 6.0): 109 kJ/mol | k ([5]; pH 7.0, 30 °C, sodium phosphate buffer 50 mM): 0.043 ± 0.003 h⁻¹ | k ([5]; pH 7.0, 40 °C, sodium phosphate buffer 50 mM): 0.13 ± 0.01 h⁻¹ | k ([5]; pH 7.0, 50 °C, sodium phosphate buffer 50 mM): 0.33 ± 0.02 h⁻¹ | k ([5]; pH 7.0, 60 °C, sodium phosphate buffer 50 mM): 1.7 ± 0.1 h⁻¹ | k ([5]; pH 7.0, 70 °C, sodium phosphate buffer 50 mM): 4.4 ± 0.1 h⁻¹ | Ea ([5]; pH 7.0): 102 kJ/mol | k ([5]; pH 8.0, 30 °C, sodium phosphate buffer 50 mM): 0.083 ± 0.005 h⁻¹ | k ([5]; pH 8.0, 40 °C, sodium phosphate buffer 50 mM): 0.21 ± 0.02 h⁻¹ | k ([5]; pH 8.0, 50 °C, sodium phosphate buffer 50 mM): 0.57 ± 0.03 h⁻¹ | k ([5]; pH 8.0, 60 °C, sodium phosphate buffer 50 mM): 3.0 ± 0.1 h⁻¹ | k ([5]; pH 8.0, 70 °C, sodium phosphate buffer 50 mM): 9.1 ± 0.4 h⁻¹ | Ea ([5]; pH 8.0): 104 kJ/mol
SMILES: O=C1[C@@H](O)[C@@H]2OC[C@@H](O2)[C@H]1O [3ketoLG, 1,6-anhydro-β-D-ribo-hexopyranos-3-ulose]
Solubility [4]: poor solubility; also recorded: low solubility

Km (pyranose oxidase (P2O)): 1 mM | Specific activity of P2O (pyranose oxidase (P2O); [6]): 5.1 U/mg-solid | Specific activity of P2O relative to D-glucose (pyranose oxidase (P2O); substrate 10 mM, 30 °C, MOPS-Na buffer 25 mM, pH 7.5, D-glucose = 100 %): 100%
SMILES: OC[C@H]1OC(O)[C@H](O)[C@@H](O)[C@@H]1O (stereo partly drawn) [D-glucose]

Km (pyranose oxidase (P2O)): > 40 mM | Specific activity of P2O (pyranose oxidase (P2O); [6]): 0.018 U/mg-solid
SMILES: O[C@@H]1[C@@H](O)[C@@H]2OC[C@@H](O2)[C@H]1O [LG, 1,6-anhydro-β-D-glucopyranose]

Oxidation by P2O (pyranose oxidase (P2O)): did not oxidize
SMILES: O=C[C@H](O)[C@@H](O)[C@H](O[C@@H]1O[C@H](CO)[C@@H](O)[C@H](O)[C@H]1O)[C@H](O)CO [cellobiose]

Oxidation by P2O (pyranose oxidase (P2O)): did not oxidize
SMILES: COC1OC(CO)C(O)C(O)C1O [methyl-α-D-glucopyrnaoside]
